# Screening data deposited in PubChem by Johns Hopkins Ion Channel Center.
# TRPC4 act: TRPC4 (mouse) channel activation; Q9QUQ5; B-score at 10 µM; 310,000 compounds, 0.49% hits; HEK293 TRPC4beta/mu-opioid, Fluo4 calcium fluorescence; stronger effect = higher value;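 active means B-score above 5 SD of library B-scores, and initial fluorescence ratio not above library mean plus 5 SD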;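 further: positive B-score marks a calcium rise read as TRPC4 activation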
#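 system = HEK293 cells stably co-expressing mouse TRPC4beta and mu-opioid receptor | schedule = Fluo4 dye loading 45 min at room temperature, 110 s recording | measure = B-scored integrated calcium fluorescence ratio | signal = Fluo4 calcium-sensitive dye fluorescence, kinetic, 1 Hz baseline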
# TRPC4 potent: TRPC4 (mouse) allosteric potentiation | Q9QUQ5 | HEK293 TRPC4beta/mu-opioid, DAMGO EC20, Fluo-4 Ca2+ flux; stronger effect = higher value | B-score at 10 µM | 310,000 compounds, 0.42% hits;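 active means B-score of calcium response area above 5 SD of library B-scores, with initial fluorescence ratio within 5 SD of library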
# TRPC6 activator: activates the mouse TRPC6 cation channel; 310,000 compounds, 0.13% hits; AID 2550; B-score at 10 µM; HEK293-TRPC6 membrane potential dye fluorescence; stronger effect = higher value;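 active means B-score of the integrated fluorescence ratio above library mean plus 3 SD, and starting fluorescence ratio within library mean plus 5 SD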;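 further: higher score means more depolarization so channel activation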
# Target sequence (Q61143 whole entry, looked up): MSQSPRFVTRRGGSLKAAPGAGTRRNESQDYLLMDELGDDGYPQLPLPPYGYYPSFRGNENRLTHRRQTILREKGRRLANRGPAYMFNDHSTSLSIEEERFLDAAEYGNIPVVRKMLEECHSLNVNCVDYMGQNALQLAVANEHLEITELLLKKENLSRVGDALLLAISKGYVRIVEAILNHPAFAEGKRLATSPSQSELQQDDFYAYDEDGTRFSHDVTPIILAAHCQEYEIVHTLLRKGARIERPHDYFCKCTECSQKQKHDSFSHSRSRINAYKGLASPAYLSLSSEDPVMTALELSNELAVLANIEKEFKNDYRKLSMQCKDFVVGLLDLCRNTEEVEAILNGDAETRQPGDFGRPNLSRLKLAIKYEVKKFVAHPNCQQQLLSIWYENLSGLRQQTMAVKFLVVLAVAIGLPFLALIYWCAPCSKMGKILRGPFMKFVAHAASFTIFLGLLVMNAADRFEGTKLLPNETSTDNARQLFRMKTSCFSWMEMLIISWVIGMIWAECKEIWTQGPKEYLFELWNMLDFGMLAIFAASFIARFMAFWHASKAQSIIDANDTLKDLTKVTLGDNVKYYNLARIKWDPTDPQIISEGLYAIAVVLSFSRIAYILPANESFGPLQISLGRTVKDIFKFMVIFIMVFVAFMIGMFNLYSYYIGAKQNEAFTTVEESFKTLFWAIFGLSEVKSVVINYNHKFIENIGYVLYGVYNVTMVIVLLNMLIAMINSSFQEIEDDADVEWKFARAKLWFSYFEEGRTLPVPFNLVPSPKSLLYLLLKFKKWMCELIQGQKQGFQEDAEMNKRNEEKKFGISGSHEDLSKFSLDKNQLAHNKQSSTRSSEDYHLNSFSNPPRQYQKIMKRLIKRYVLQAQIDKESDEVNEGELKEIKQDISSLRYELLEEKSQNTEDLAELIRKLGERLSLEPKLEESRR
# TRPC4 inh: TRPC4 (mouse) channel inhibition; Q9QUQ5; HEK293 TRPC4beta/mu-opioid, DAMGO-evoked Fluo4 calcium flux; stronger effect = lower value; B-score at 10 µM; 300,000 compounds, 0.39% hits; AID 2247;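 active means B-score over 3 SD under the library average, no early fluorescence shift, positive overall ratio signal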
#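 Material: HEK293 cells with stable TRPC4beta plus mu-opioid receptor expression / Probe or stimulus: DAMGO in two steps, submaximal then maximal / Compound: single concentration per test compound / Technique: kinetic Fluo4 fluorescence imaging of calcium influx / Read-out: per-well B score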
# TRPC6 inh: mouse TRPC6 channel inhibition; Q61143; HEK293-TRPC6, membrane potential dye, ACh-evoked depolarization; stronger effect = lower value; B-score at 10 µM; 310,000 compounds, 1.1% hits; AID 2553;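 active means B-score under library mean minus 3 SD, initial fluorescence not abnormally high, positive integrated signal ratio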;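 further: B-score derived from integrated fluorescence ratio over the kinetic read; more negative B-score means stronger inhibition of depolarization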
# TRPC4 spec 2: second selectivity test of TRPC6 inhibitors: effect on mouse TRPC4 | shares compounds with TRPC6 inh | HEK293 TRPC4/MOR, membrane potential dye fluorescence; channel activated by saturating DAMGO dose | inhibition, % at 10 µM | 920 compounds, 42% hits;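 active means compounds whose fluorescence signal differed from control wells by over 3 SD, either direction, in both duplicate plates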
# TRPC4 spec: selectivity of TRPC6 inhibitors: effect on mouse TRPC4 | 920 compounds, 61% hits | HEK293 TRPC4/mu-opioid, membrane potential fluorescence | shares compounds with TRPC6 inh | AID 2777 | activity change, negative = inhibition, % at 10 µM;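 active means rise or fall in signal beyond 3 SD of buffer-only wells in both replicate plates, either sign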;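 further: integrated kinetic ratio of fluorescence range over baseline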
# HEK293 MPD ctr 2-1: second counter-screen for TRPC6 inhibitors: parental HEK293 cells; shares compounds with TRPC6 inh; parental HEK293 membrane potential dye fluorescence; maximal acetylcholine challenge after compound addition; signal change vs control, % at 10 µM; 920 compounds, 31% hits; AID 2779;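 active means membrane potential signal moving either way by over 3 SD of the maximum-effect control, in both duplicate plates, meaning non-specific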
# HEK293 MPD ctr-1: counter-screen for TRPC6 inhibitors: effect in parental HEK293 cells; parental HEK293 membrane potential dye fluorescence; membrane potential signal change, % at 10 µM; 920 compounds, 60% hits; shares compounds with TRPC6 inh;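 active means membrane potential signal shifting up or down by more than 3 SD of buffer-only wells, on both duplicate plates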
# HEK293 MPD ctr-2: parental HEK293 nonspecific activity of TRPC6 modulators; shares compounds with TRPC6 inh; membrane potential dye fluorescence; membrane potential signal change, % at 10 µM; 2,400 compounds, 51% hits; AID 488924;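 active means membrane potential signal moves up or down beyond 5 SD from buffer-only wells, on both duplicate plates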
# HEK293 MPD ctr 2-2: second counter-screen for TRPC6 modulators: effect in parental HEK293 cells; membrane potential dye fluorescence; after compound, maximal acetylcholine stimulation; 2,400 compounds, 14% hits; shares compounds with TRPC6 inh; inhibition, % at 10 µM;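 active means membrane potential signal drops by more than 5 SD from the mean control signal, in both duplicate plates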
# TRPC4 ctr mod: tests whether TRPC6 modulators also affect mouse TRPC4; shares compounds with TRPC6 inh; HEK293 TRPC4/mu-opioid, membrane potential fluorescence; percent change from control (negative = decrease, positive = increase), % at 10 µM; 2,400 compounds, 69% hits;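 active means membrane potential signal moved up or down beyond 5 SD of buffer control wells, in both duplicate plates, actives on both sides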
# TRPC4 ctr inh 2: second selectivity test of TRPC6 modulators against mouse TRPC4; shares compounds with TRPC6 inh; HEK293 TRPC4/mu-opioid, membrane potential dye fluorescence; stimulated with maximal-effect DAMGO; inhibition, % at 10 µM; 2,400 compounds, 55% hits; AID 488928;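 active means drop in membrane potential signal beyond 5 SD of the control wells in both duplicate plates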;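 further: TRPC4 counter screen for TRPC6 hits run under conditions tuned for TRPC6 not TRPC4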
# TRPC6 block conf: mouse TRPC6 inhibitor confirmation; shares compounds with TRPC6 inh; HEK293-TRPC6, membrane potential dye, ACh-evoked depolarization; inhibition, % at 10 µM; 3,300 compounds, 43% hits; AID 488960;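 active means fluorescence ratio falls more than 5 SD below the full-stimulation control mean, in both duplicate runs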;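 further: integrated fluorescence ratio of peak minus minimum over baseline after agonist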
# TRPC6 act conf: confirmation of mouse TRPC6 activators. shares compounds with TRPC6 inh. HEK293-TRPC6 membrane potential dye fluorescence, FDSS. activation, % at 10 µM. 2,800 compounds, 11% hits;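 active means ratio signal rise beyond 5 SD above unstimulated control wells' mean, seen in both duplicate runs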
# Hits are given with their value; - = inactive; . = not tested or not shown. Shown are actives, neighbours in structure and some others; about 2.3% of the full set was active somewhere.
SMILES,TRPC4 act,TRPC4 potent,TRPC6 activator,TRPC4 inh,TRPC6 inh,HEK293 MPD ctr-2,HEK293 MPD ctr 2-2,TRPC4 ctr mod,TRPC4 ctr inh 2,TRPC6 block conf,TRPC6 act conf,others
CCN1C(=O)N[C@@H](CCc2ccccc2)[C@@H](C(=O)OC)[C@H]1C,-,-,-,-,-,.,.,.,.,.,.,
CCCCNC(=O)c1cc(C)nn1-c1ccccc1,-,-,-,-,-,.,.,.,.,.,.,
O=C(c1ccc([N+](=O)[O-])cc1)N(Cc1ccccc1)c1ccccn1,-,-,-,-,-5.7,144.5%,-,37.5%,-,-,.,
Cc1ccc(N2CCN(C(=O)c3nn(C)c4c3CS(=O)(=O)c3ccccc3-4)CC2)c(C)c1,-,-,-,-,-,.,.,.,.,.,.,
Cc1ccc2nc(C)c3c(c2c1)COC3,-,-,-,-,-6.3,-165%,84%,-27%,47%,44%,-,
O=C(COc1ccc2c3c(c(=O)oc2c1)CCCC3)NC(Cc1ccc(Cl)cc1)C(=O)O (centres undefined),-,-,-,-,-7,.,.,.,.,-,-,TRPC4 spec 2=-;TRPC4 spec=4.7%;HEK293 MPD ctr 2-1=-;HEK293 MPD ctr-1=2.1%
O=C(CN1CCCCC1)N1c2ccccc2CCc2ccccc21,-,-,-,-,-6.5,100%,-,17%,-,-,.,
CNCC(O)Cn1c2c(c3ccccc31)CCCC2 (centres undefined),-,-,-,-,-,.,.,.,.,.,.,
Cc1ccc(-n2ccc(=O)c(C(=O)Nc3ccc(S(=O)(=O)Nc4onc(C)c4C)cc3)n2)cc1,-,-,-,-,-,.,.,.,.,.,.,
Cc1ccc(C(=O)N2CCN(S(=O)(=O)c3ccc(C(C)C)cc3)CC2)s1,-,-,14.7,-,-12.5,-,-,-,-,-,-,
CC(C)(C)Nc1nc(N2CCCC2)nc(N2CCCC2)n1,-,-,-,-,-,.,.,.,.,.,.,
CC(OC(=O)/C(C#N)=C/c1ccc(N(C)C)cc1)C(=O)N(C)Cc1ccccc1 (centres undefined),-,-,-,-,-,.,.,.,.,.,.,
COC(=O)C1(C(F)(F)F)C2C=CC(C2)N1S(=O)(=O)c1ccc(C)cc1 (centres undefined),-,-,-,-,-,.,.,.,.,.,.,
COc1cc(/C=N/NC(=O)c2ccc(O)cc2)ccc1OCC(=O)N1CC(C)OC(C)C1 (centres undefined),-,-,-,-,-,.,.,.,.,.,.,
Cc1oc(-c2ccccc2F)nc1CS(=O)CC(=O)NC1CCCCC1 (centres undefined),-,-,-,-,-,.,.,.,.,.,.,
CCN(CC)c1nc(-c2ccc(C(=O)NN)cc2)nc(-c2ccc(C(=O)NN)cc2)n1,-,-,-,-,-,.,.,.,.,.,.,
CCOc1cccc2sc(N(CCCN(C)C)C(=O)c3ccc(S(=O)(=O)N(C)CC4CCCO4)cc3)nc12 (centres undefined),-,-,-,-,-7.4,.,.,.,.,-,-,TRPC4 spec 2=48%;TRPC4 spec=-14%;HEK293 MPD ctr 2-1=-;HEK293 MPD ctr-1=-
CC(C)n1cc(C(=O)NC2CC(C)(C)Cc3c2cnn3-c2ccccc2)cn1 (centres undefined),-,-,-,-,-,.,.,.,.,.,.,
CSCc1cc(N(C)c2ccccc2)nc(-c2ccccn2)n1,-,-,-,-,-7.2,.,.,.,.,-,-,TRPC4 spec 2=-;TRPC4 spec=-;HEK293 MPD ctr 2-1=-;HEK293 MPD ctr-1=-
Cc1cc(NC(=O)c2cccs2)n(-c2nc3ccccc3[nH]2)n1,-,-,-,-,-,.,.,.,.,.,.,
CCCNC(=O)C(=O)NCC(c1ccc2c(c1)OCO2)N1CCN(c2ccc(F)cc2)CC1 (centres undefined),-,-,-,-,-,.,.,.,.,.,.,
Cn1c(=O)cc2c3c(c(N4CCCCC4)ccc31)C(=O)c1ccccc1-2,-,-,-,-,-5.07,-181.5%,-,-42.0%,54.0%,39.0%,-,
COc1ccc2nc(SCC(N)=O)[nH]c2c1,-,-,-,-,-,.,.,.,.,.,.,
O=C(NCCc1ccccc1)C1CC(=O)N(C2CCCCC2)C1 (centres undefined),-,-,-,-,-,.,.,.,.,.,.,
CCc1ccc(-c2nc(CS(=O)CC(=O)O)c(C)o2)cc1 (centres undefined),-,-,-,-,-,.,.,.,.,.,.,
SMILES,TRPC4 act,TRPC4 potent,TRPC6 activator,TRPC4 inh,TRPC6 inh,HEK293 MPD ctr-2,HEK293 MPD ctr 2-2,TRPC4 ctr mod,TRPC4 ctr inh 2,TRPC6 block conf,TRPC6 act conf,others
Clc1c(-c2nnc3n2CCCCC3)sc2ccccc12,-,-,-,-,-,.,.,.,.,.,.,
O=[N+]([O-])/C(=C\Nc1ccc(F)cc1F)S(=O)(=O)c1ccccc1,-,-,-,-,-,.,.,.,.,.,.,
Cc1oc(-c2ccc(Cl)cc2)nc1CN1CCCC(C(=O)NCc2ccccn2)C1 (centres undefined),-,-,16,-,-5.8,160%,-,18%,72%,64%,144%,
C(=N\Nc1nc2ccccc2[nH]1)/c1c[nH]c2ccccc12,-,-,-,-,-9.7,-105%,-,-26%,74%,56%,-,
COc1ccc(Cl)cc1C(=O)NCCCn1ccnc1,-,-,-,-,-,.,.,.,.,.,.,
COC(=O)c1ccccc1NC(=O)CN1CCN(Cc2ccccc2)CC1,-,-,14.6,-,-,384.5%,-,60.5%,40.0%,-,142.0%,
O=C(CCCN1CCC(c2ccccc2)C1)c1ccc2c(c1)OCCO2 (centres undefined),-,-,-,-,-6.5,111.5%,-,-,77.0%,67.5%,.,
C(=N\Nc1nc(N2CCCCC2)nc(N2CCCCC2)n1)/c1c[nH]c2ccccc12,-,-,-,-,-7.9,-56%,-,-15%,42%,58%,-,
